24 compounds from ChEMBL document CHEMBL1137462, “Indoloxypropanolamine analogues as 5-HT(1A) receptor antagonists” (Bioorg Med Chem Lett, 2007) can be followed below.

A word on the Emax: it is the greatest response seen or fitted, relative to the assay's reference. The term Ki denotes the equilibrium dissociation constant of an inhibitor or competing ligand from its target. Broadly, the EC50 is the concentration at which the effect is half-maximal. For orientation: ED50 means the dose that gives a 50% effect, or the effect in half of the subjects.

Assay [1] deals with T1, 5-hydroxytryptamine receptor 1A (Homo sapiens) (UniProt P08908).
T1 sequence (whole entry): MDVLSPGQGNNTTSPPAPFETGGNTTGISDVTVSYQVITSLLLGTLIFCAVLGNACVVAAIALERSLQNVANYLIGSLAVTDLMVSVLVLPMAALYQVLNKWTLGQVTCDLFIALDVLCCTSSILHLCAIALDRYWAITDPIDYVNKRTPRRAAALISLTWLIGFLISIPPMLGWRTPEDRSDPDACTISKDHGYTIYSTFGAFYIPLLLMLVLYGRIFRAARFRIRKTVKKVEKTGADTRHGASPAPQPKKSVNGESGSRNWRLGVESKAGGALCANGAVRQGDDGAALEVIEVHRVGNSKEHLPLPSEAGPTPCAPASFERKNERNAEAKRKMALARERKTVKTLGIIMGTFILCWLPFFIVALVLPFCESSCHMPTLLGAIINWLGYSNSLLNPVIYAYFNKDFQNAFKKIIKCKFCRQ
As to the kind of experiment: Antagonist activity at human 5HT1A expressed in mouse LM(tK-) cells assessed as maximal 5-HT-stimulated [35S]GTPgammaS binding relative to 5HT. The assay is classed as functional, cell-based. On the technique in general: GTPγS resists hydrolysis and so accumulates on activated G proteins.

In assay [2] the target is T2, 5-hydroxytryptamine receptor 1A (Homo sapiens, UniProt P08908).
T2 sequence (P08908 whole entry): T1 sequence (whole entry)
Nature of the assay: Displacement of [3H]DPAT from human 5HT1A receptor. The essentials:
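Radioligand binding in vitro using cell lines expressing the human 5-HT1A receptor. Values are mean ± SEM of at least three determinations.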

Assay [3] deals with T2, 5-hydroxytryptamine receptor 1A. As to the kind of experiment: Antagonist activity at human 5HT1A expressed in mouse LM(tK-) cells assessed as 5-HT-stimulated [35S]GTPgammaS binding. In kind it is functional, cell-based. The essentials:
(§1)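 [35S]GTPγS binding in mouse LM(tk−) cells expressing the human 5-HT1A receptor, with binding stimulated by 300 nM 5-HT. Ki was calculated from inhibition of that stimulation. Maximal inhibition was expressed as a percentage of the stimulation produced by a maximal 5-HT concentration. Where Ki could not be obtained, inhibition was read at the highest accurately testable compound concentration.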

Assay [4] addresses T1, 5-hydroxytryptamine receptor 1A (Homo sapiens). Nature of the assay: Antagonist activity at human 5HT1A expressed in mouse LM(tK-) cells assessed as maximal inhibition of 5-HT-stimulated [35S]GTPgammaS binding. The assay is classed as functional, cell-based. On the set-up: scale not given: the % may be the effect or the level left.
The target in assay [5] is Beta-1 adrenergic receptor (Homo sapiens, UniProt P08588). Nature of the assay: Binding affinity at human adrenergic beta-1 receptor.
For assay [6], the target named is Beta-2 adrenergic receptor (Homo sapiens, UniProt P07550). As to the kind of experiment: Binding affinity at human adrenergic beta2 receptor.
Assay [7] concerns the target T2, 5-hydroxytryptamine receptor 1A. As to the kind of experiment: Antagonist activity at human 5HT1A expressed in mouse LM(tK-) cells assessed as inhibition of 5-HT-stimulated [35S]GTP-gamma-S binding. In kind it is functional, cell-based. The gist of the method: as §1
Assay [8] has as its target T1, 5-hydroxytryptamine receptor 1A (Homo sapiens). Nature of the assay: Antagonist activity at human 5HT1A expressed in mouse LM(tK-) cells assessed as inhibition of 5-HT-stimulated [35S]GTP-gamma-S binding at 10 uM. The assay is classed as functional, cell-based. Also noted: scale not given: the % may be the effect or the level left. The essentials:
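Human 5-HT1A receptor expressed in mouse LM(tk-) cells. [35S]GTPγS binding was stimulated with 300 nM 5-HT, and inhibition was measured at a single compound concentration, the highest that could be accurately tested.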

Assay [9] relates to Rattus norvegicus. Nature of the assay: Blockade of 8-OH-DPAT-induced increase in serum corticosterone level in Spargue-Dawley rat at 0.03 mg/kg, sc. The assay is classed as functional. The conditions noted are these: route subcutaneous. The gist of the method:
(§2)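 Male Sprague–Dawley rats received compound sc at 0.03–1.0 mg/kg, 15 min before 0.3 mg/kg sc 8-OH-DPAT. Rats were killed 1 h after the agonist. Serum corticosterone was measured with a 3H-corticosterone kit. Results are mean and standard error, n = 5 rats per group, with percent antagonism of the 8-OH-DPAT-induced rise.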

The subject of assay [10] is Rattus norvegicus. Nature of the assay: Blockade of 8-OH-DPAT-induced increase in serum corticosterone level in Spargue-Dawley rat at 0.3 mg/kg, sc. The assay is classed as functional. The conditions noted are these: route subcutaneous. The essentials:
as §2

The test system of assay [11] is Rattus norvegicus. As to the kind of experiment: Blockade of 8-OH-DPAT-induced increase in serum corticosterone level in sc dosed Spargue-Dawley rat. In kind it is functional. The essentials:
as §2

The test system of assay [12] is Rattus norvegicus. As to the kind of experiment: Blockade of 8-OH-DPAT-induced increase in serum corticosterone level in male Spargue-Dawley rat at 1.0 mg/kg, sc. In kind it is functional. The conditions noted are these: route subcutaneous. The gist of the method:
as §2

For assay [13], the system named is Rattus norvegicus. Nature of the assay: Blockade of 8-OH-DPAT-induced increase in serum corticosterone level in Spargue-Dawley rat at 0.1 mg/kg, sc. The conditions noted are these: route subcutaneous. The assay is classed as functional. The gist of the method:
as §2

Each structure is given as a SMILES string.

Chain of Beta-2 adrenergic receptor (P07550 whole entry): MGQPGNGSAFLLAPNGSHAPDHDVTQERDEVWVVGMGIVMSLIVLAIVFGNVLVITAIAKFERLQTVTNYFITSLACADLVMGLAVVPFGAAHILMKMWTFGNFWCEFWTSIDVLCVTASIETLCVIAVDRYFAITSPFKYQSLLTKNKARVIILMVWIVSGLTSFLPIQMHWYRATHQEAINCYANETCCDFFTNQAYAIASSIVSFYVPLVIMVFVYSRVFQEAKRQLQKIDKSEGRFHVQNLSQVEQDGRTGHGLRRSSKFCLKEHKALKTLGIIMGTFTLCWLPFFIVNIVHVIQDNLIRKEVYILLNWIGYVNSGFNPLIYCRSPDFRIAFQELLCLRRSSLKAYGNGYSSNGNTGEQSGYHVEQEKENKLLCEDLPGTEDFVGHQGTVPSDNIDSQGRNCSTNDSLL
Chain of Beta-1 adrenergic receptor (P08588 whole entry): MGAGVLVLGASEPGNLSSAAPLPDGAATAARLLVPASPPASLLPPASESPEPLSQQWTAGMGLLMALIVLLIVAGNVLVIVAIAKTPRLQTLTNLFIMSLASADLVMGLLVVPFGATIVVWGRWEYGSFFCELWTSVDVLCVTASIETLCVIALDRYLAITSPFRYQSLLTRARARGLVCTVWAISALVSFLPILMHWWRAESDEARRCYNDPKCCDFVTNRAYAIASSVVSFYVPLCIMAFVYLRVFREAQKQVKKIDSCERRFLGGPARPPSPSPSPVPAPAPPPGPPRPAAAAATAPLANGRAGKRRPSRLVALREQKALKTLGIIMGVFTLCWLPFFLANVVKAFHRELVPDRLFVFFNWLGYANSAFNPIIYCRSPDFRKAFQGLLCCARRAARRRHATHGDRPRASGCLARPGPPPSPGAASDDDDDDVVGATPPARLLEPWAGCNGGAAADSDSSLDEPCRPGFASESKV

In the case of `OC(CCNC12CC3CC(CC(C3)C1)C2)COc1cccc2[nH]ccc12` (configuration not stated), in assay [1], the Emax amounted to 51.8%. Also, in [2], the affinity corresponds to a Ki of 76.1 nM. In addition, the EC50 in [3] was determined as 854 nM.

As to `O[C@@H](CNC12CC3CC(CC(C3)C1)C2)COc1cccc2[nH]ccc12`, in assay [4], the Activity was 6.38%. Besides, the Ki in assay [2] amounted to 3.89 nM; in assay [5], 7.92 nM; in assay [6], 6.63 nM; in assay [7] it was 4.65 nM.

Consider `OC(CNC1CCCCCC1)COc1cccc2[nH]ccc12` (configuration not stated), for which the Activity in assay [4] worked out at 8.9%. For the same compound, the Ki in [2] worked out at 6.82 nM; in assay [7], 11.3 nM.

Turning to `O[C@H](CNC12CC3CC(CC(C3)C1)C2)COc1cccc2[nH]ccc12`, the Activity in assay [4] was found to be 3.15%. The Ki in assay [2] turned out to be 18.3 nM; in [7] it was 29.9 nM.

On to `OC(CCNC1CCCCC1)COc1cccc2[nH]ccc12` (configuration not stated), for which, in assay [1], the Emax is 45.6%. In assay [2], this compound came in with a Ki of 125 nM. Also, in [3], the EC50 was 394 nM.

As for `OC(CCOc1cccc2[nH]ccc12)CNC12CC3CC(CC(C3)C1)C2` (configuration not stated), the Ki in assay [2] stood at 551 nM.

For `O[C@H](CNC1CCCCC1)COc1cccc2[nH]ccc12`, the Activity in assay [4] worked out at 8.87%. The Ki in [2] was 26.1 nM; in assay [7] it was 50.8 nM.

In [2], `c1cc(OCCCNC2CCCCC2)c2cc[nH]c2c1` had a Ki of 78.4 nM. Further, in [8], the Activity worked out at 31.3%.

Turning to `O[C@@H](CNC1CCCCC1)COc1cccc2[nH]ccc12`, the Activity in assay [4] was found to be 7.52%; in the assay with Rattus norvegicus [9], 13%; in the assay on Rattus norvegicus [10], 53%; in the assay with Rattus norvegicus [12], 92%; with Rattus norvegicus [13], 26%. Moreover, the Ki in [2] is 1.33 nM; in assay [5] it was 2.37 nM; in assay [6], 3.75 nM; in assay [7], 6.68 nM. In the assay with Rattus norvegicus [11], the 50% effect level (ED50) was put at a dose of 2.5 mg/kg.

`OC(CNC1CCCCC1)COc1cccc2[nH]ccc12` (configuration not stated): the Activity in [4] came out at 9.88%. Further, the Ki came out at 3.58 nM in assay [2] and 9.83 nM in assay [7].

In the case of `COC(CNC12CC3CC(CC(C3)C1)C2)COc1cccc2[nH]ccc12` (configuration not stated), in [2], the Ki turned out to be 32 nM. In addition, the Activity in assay [8] was found to be 28.9%.

For the compound `OC(CNC12CC3CC(CC(C3)C1)C2)COc1cccc2[nH]ccc12` (configuration not stated), in [4], the Activity was 6.56%. For the same compound, the Ki stood at 9.29 nM in [2] and 7.84 nM in assay [7].

The compound `C[C@](O)(CNC12CC3CC(CC(C3)C1)C2)COc1cccc2[nH]ccc12` displayed a Ki in [2] of 868 nM.

For `c1cc(OCCCNC2CCCC2)c2cc[nH]c2c1`, the Activity in assay [4] is 24.8%. Moreover, the Ki came out at 94.3 nM in assay [2] and 233 nM in assay [7].

Regarding `OC(CNC1CCCC1)COc1cccc2[nH]ccc12` (configuration not stated), in assay [4], the Activity turned out to be 11.8%. Besides, the Ki worked out at 10.6 nM in [2] and 35.5 nM in assay [7].

On to `OC(CCOc1cccc2[nH]ccc12)CNC1CCCCC1` (configuration not stated), for which the Ki in assay [2] is 872 nM.

Compound `COC(CNC1CCCCC1)COc1cccc2[nH]ccc12` (configuration not stated) showed an inhibition constant Ki in [2] of 40.6 nM. In addition, the Activity in [8] is 36.2%.

Take `CC(C)NCC(O)COc1cccc2[nH]ccc12` (configuration not stated): in assay [4], the Activity turned out to be 9.76%.

Turning to `OC(CNC1CCCCC1)COc1ccc2[nH]ccc2c1` (configuration not stated), the inhibition constant Ki in [2] was greater than 3000 nM.

Regarding `C[C@](O)(CNC1CCCCC1)COc1cccc2[nH]ccc12`, in assay [2], the Ki is 1450 nM.

For `OC(CNC12CC3CC(CC(C3)C1)C2)COc1ccc2[nH]ccc2c1` (configuration not stated), the affinity in assay [2], expressed as Ki, was 833 nM.

As to `CC(C)NCC(O)CCOc1cccc2[nH]ccc12` (configuration not stated), affinity in assay [2] was put at a Ki of 1770 nM.

In the case of `CCC(CC)NCC(O)COc1cccc2[nH]ccc12` (configuration not stated), the Activity in [4] was found to be 4.74%. The Ki was found to be 28.6 nM in [2] and 49.8 nM in assay [7].

For `O[C@@H](CNC1C2CC3CC(C2)CC1C3)COc1cccc2[nH]ccc12` (some centres not stated), in [4], the Activity was 8.75%. Also, the Ki was 11.2 nM in assay [2] and 24 nM in assay [7].
